Source: ChEMBL document CHEMBL5385968 (RSC Med Chem, 2024)
Calls of active or inactive are those of the source. The rule behind the calls is not given here.

Legend:
[1] = target: T1, Neutrophil elastase (Homo sapiens) (UniProt P08246); test: Inhibition of human neutrophil elastase using N-methylsuccinyl-Ala-Ala-Pro-Val-7-amino-4-methylcoumarin as substrate at 50 uM measured every 30 secs for 10 mins by fluorescence based analysis
T1 sequence (whole entry): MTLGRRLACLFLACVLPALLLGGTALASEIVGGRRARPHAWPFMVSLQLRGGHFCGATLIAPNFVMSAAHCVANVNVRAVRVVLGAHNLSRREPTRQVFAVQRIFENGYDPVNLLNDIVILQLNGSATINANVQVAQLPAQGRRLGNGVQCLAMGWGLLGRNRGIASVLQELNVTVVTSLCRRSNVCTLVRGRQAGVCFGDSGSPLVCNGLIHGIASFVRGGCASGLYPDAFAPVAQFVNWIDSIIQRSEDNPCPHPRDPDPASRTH

[2] = Cytotoxicity against CD-1 mouse bone marrow leucocytes assessed as reduction in cell viability at 25 uM incubated for 90 mins by CellTiter-Glo Luminescent assay; type: toxicity, cell-based; settings: leucocyte
Method in brief: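 CD-1 mouse bone marrow leukocytes at 10^4 cells/well were exposed to compounds up to 25 μM (highest tested; final DMSO 1%) for 90 min at 37 °C, 5% CO2. Viability was read by CellTiter-Glo luminescence. IC50 values are mean ± SD of three independent experiments.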

[3] = system: Leucocyte; test: Antiradical activity against PMA-stimulated BALB/c mouse bone marrow leucocytes assessed as inhibition of ROS production at 50 uM measured for 60 mins by chemiluminescence based analysis; type: functional, cell-based
Method in brief: (§1)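 BALB/c mouse bone marrow leukocytes were suspended at 10^6 cells/ml in HBSS with Ca2+/Mg2+ and 40 μM L-012. Compounds were added in HBSS+ (final DMSO 1%), tested up to a highest concentration of 50 μM. Cells were stimulated with 200 nM PMA, and chemiluminescence was read every 2 min for 60 min at 37 °C. IC50 came from % inhibition of the 60-min integrated signal versus log concentration (5–7 concentrations, nonlinear regression). Values are mean ± SD, n=3.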

[4] = Antiradical activity against PMA-stimulated BALB/c mouse bone marrow leucocytes assessed as inhibition of ROS production measured for 60 mins by chemiluminescence based analysis; type: functional, cell-based; settings: Leucocyte, 1 h
Method in brief: as §1, with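 “°C.” for “°C. IC50 came from % inhibition of the 60-min integrated signal versus log concentration (5–7 concentrations, nonlinear regression).”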

SMILES | inhibition [1] | Activity [2] | other results
O=c1c2ccccc2[se]n1-c1ccccc1 | inactive |  | 
O=C(NC1CC1)c1ccc(-n2[se]c3ccccc3c2=O)cc1 | inactive |  | 
CC(C)(C)C(=O)Oc1ccc(S(=O)(=O)n2[se]c3ccccc3c2=O)cc1 |  | Non-Toxic | 
Cc1cccc(NC(=O)c2ccc(-n3[se]c4ccccc4c3=O)cc2)c1 | inactive | Non-Toxic | inhibition [3]: inactive
CCOC(=O)n1[se]c2ccccc2c1=O | inactive |  | 
CCCCCC(=O)n1[se]c2ccccc2c1=O |  | Non-Toxic | inhibition [3]: inactive
O=C(NC1CC1)n1[se]c2ccccc2c1=O | inactive |  | 
O=C(c1ccsc1)n1[se]c2ccccc2c1=O | inactive | Non-Toxic | 
CCOC(=O)CC(=O)n1[se]c2ccccc2c1=O | inactive |  | 
CCOC(=O)c1ccc(-n2[se]c3ccccc3c2=O)cc1 | inactive | Non-Toxic | 
Cc1cccc(C(=O)n2[se]c3ccccc3c2=O)c1 |  | Non-Toxic | 
CC(C)(C)C(=O)Oc1ccc(S(=O)(=O)Nc2ccccc2C(=O)NCC(=O)O)cc1 |  | Non-Toxic | 
O=C(C1CC1)n1[se]c2ccccc2c1=O |  |  | IC50 [4]: 50 nM
